Measured values reported in ChEMBL document CHEMBL3286347, “Evaluation of anti-inflammatory activity of prenylated substances isolated from Morus alba and Morus nigra” (J Nat Prod, 2014).
One block for each molecule: values may come before it. The source made the active and inactive calls. The rule behind the calls is not given here.

What was measured:
THP-1 [1] = experiment: Cytotoxicity against human THP1 cells after 24 hrs by WST1 assay; format: cell-based; conditions: THP-1, 24 h
Summary of the method: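 THP-1 monocyte suspension (5 × 10^5 cells/mL) exposed to compounds in DMSO, 30 down to 0.37 μM, DMSO 0.1% final; 24 h at 37 °C, 5% CO2; viability by WST-1 reagent; IC50 calculated from viability curves; triplicate, arithmetic mean ± SE.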

A2780 = experiment: Cytotoxicity against human A2780 cells; format: cell-based
THP-1 [2] = experiment: Antiinflammatory activity in human THP1 cells assessed as inhibition of IL-1beta secretion at 1 uM treated 1 hr before LPS challenge measured after 24 hrs by ELISA; format: functional, cell-based
Summary of the method: (§1)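 THP-1 monocytes (RPMI 1640, 10% FBS, 37 °C, 5% CO2) differentiated to macrophages with PMA; pretreated 1 h with test agent at 1 μM in DMSO (0.1% final); LPS (E. coli 0111:B4) 1 μg/mL added, medium collected after 24 h and stored at −80 °C; secreted cytokine quantified by ELISA; vehicle and non-LPS controls; three independent experiments, mean ± SE.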

THP-1 [3] = experiment: Antiinflammatory activity in human THP1 cells assessed as inhibition of TNFalpha secretion at 1 uM treated 1 hr before LPS challenge measured after 24 hrs by ELISA; format: functional, cell-based; summary of the method: as §1
[4] = target: Transcription factor p65 (Homo sapiens) (UniProt Q04206); experiment: Inhibition of NFkappaB p65 nuclear translocation in LPS-induced human THP1 cells at 1 uM treated 1 hr before LPS challenge measured after 3 hrs using propidium iodide staining by fluorescence microscopic analysis; format: cell-based; conditions: THP-1
Chain of Transcription factor p65 (Homo sapiens) (Q04206 whole entry): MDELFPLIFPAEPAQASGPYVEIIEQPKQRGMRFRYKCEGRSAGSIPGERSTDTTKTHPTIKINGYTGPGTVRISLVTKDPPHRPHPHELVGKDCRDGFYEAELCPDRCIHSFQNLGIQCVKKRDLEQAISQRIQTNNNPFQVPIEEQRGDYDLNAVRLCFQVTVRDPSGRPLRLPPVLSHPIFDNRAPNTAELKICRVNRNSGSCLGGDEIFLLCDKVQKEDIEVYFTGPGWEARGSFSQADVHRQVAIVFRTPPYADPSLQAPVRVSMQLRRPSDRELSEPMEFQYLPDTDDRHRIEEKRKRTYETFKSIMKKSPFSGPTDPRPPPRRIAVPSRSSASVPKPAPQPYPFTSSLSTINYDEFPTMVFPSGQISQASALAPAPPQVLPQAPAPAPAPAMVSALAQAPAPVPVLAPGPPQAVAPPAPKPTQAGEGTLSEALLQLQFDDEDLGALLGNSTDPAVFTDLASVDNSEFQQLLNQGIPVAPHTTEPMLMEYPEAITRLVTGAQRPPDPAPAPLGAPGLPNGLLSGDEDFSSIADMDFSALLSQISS
Summary of the method: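 PMA-differentiated THP-1 macrophages in serum-free RPMI (5 × 10^5 cells/mL) pretreated 1 h at 1 μM, then LPS 1 μg/mL final for 3 h; acetone-fixed, BSA-blocked, rabbit anti-p65 overnight at 4 °C, FITC anti-rabbit IgG 1 h, nuclei counterstained with propidium iodide 0.5 μg/mL; p65/nuclear colocalization viewed by fluorescence microscopy; three independent experiments.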

THP-1 [5] = experiment: Ratio of prednisone to compound for antiinflammatory activity in human THP1 cells assessed as inhibition of TNFalpha secretion at 1 uM treated 1 hr before LPS challenge measured after 24 hrs by ELISA; format: functional

Compound: CC(C)=CCc1c(O)ccc(C(=O)[C@@H]2[C@@H](c3ccc(O)cc3O)CC(C)=C[C@H]2c2c(O)cc3c(c2O)C(=O)[C@@H]2Oc4cc(O)ccc4[C@]2(CC=C(C)C)O3)c1O
IC50 (THP-1 [1]): 4 µM

Compound: CC1=C[C@@H]2c3c(O)cc(C=O)cc3OC3(c4ccc(O)c5c4OC(C)(C)C=C5)Oc4cc(O)ccc4[C@@H](C1)[C@H]23 (some centres undefined)
IC50 (THP-1 [1]): 4.7 µM

Compound: CC(C)=CCc1c(O)ccc([C@@]23Oc4cc(O)ccc4[C@@H]4CC(C)=C[C@@H](c5c(O)cc(-c6cc7ccc(O)cc7o6)cc5O2)[C@H]43)c1O
IC50 (A2780): 1.2 µM

Compound: CC(C)=CCC/C(C)=C/Cc1cc(C2CC(=O)c3c(O)cc(O)cc3O2)c(O)cc1O (centres undefined) [KUWANON E]
inhibition (THP-1 [2]): Active | inhibition (THP-1 [3]): Active | IC50 (THP-1 [1]): 4 µM

inhibition [4]: Active
Compound: CC(C)=CCc1c(-c2ccc(O)cc2O)oc2cc3c(c(O)c2c1=O)C=CC(C)(C)O3 [CUDRAFLAVONE B]
inhibition (THP-1 [2]): inactive | inhibition (THP-1 [3]): Active | IC50 (THP-1 [1]): > 10 µM

inhibition [4]: Active
Compound: CC(C)(O)CCc1c(-c2ccc(O)cc2O)oc2c3c(cc(O)c2c1=O)OC(C)(C)C=C3 [MORUSINOL]
Ratio (THP-1 [5]): 2 | inhibition (THP-1 [2]): Active | inhibition (THP-1 [3]): Active | IC50 (THP-1 [1]): 4.3 µM

Compound: CC(C)=CCc1c(O)cc(-c2cc3ccc(O)cc3o2)cc1O [MORACIN C]
inhibition (THP-1 [2]): inactive | IC50 (THP-1 [1]): 3.2 µM

Compound: CC(C)=CCc1c(-c2ccc(O)cc2O)oc2c(CC=C(C)C)c(O)cc(O)c2c1=O [KUWANON C]
inhibition (THP-1 [2]): Active | inhibition (THP-1 [3]): Active | IC50 (THP-1 [1]): 1.7 µM

inhibition [4]: Active
Compound: C[C@@]12C=C(c3c(O)cc(-c4cc5ccc(O)cc5o4)cc3O)C[C@@H](C1)c1ccc(O)cc1O2 [MULBERROFURAN H]
inhibition (THP-1 [2]): inactive | IC50 (THP-1 [1]): 3.2 µM

inhibition [4]: Active
Compound: CC1(C)C=Cc2c(O)ccc([C@@H]3CC(=O)c4c(O)cc(O)cc4O3)c2O1
inhibition (THP-1 [2]): Active | inhibition (THP-1 [3]): Active | IC50 (THP-1 [1]): > 10 µM

Compound: COc1c(O)cc2oc(-c3cc(O)cc(O)c3)cc2c1C/C=C(\C)CCC=C(C)C [MULBERROFURAN Y]
inhibition (THP-1 [2]): Active | IC50 (THP-1 [1]): 4.8 µM
